Data reported in BindingDB's records for doi:10.1021/jm00077a013 (Takeda Chemical Industries, 1994).

Target: T1, Endothelin-1 receptor (Sus scrofa, UniProt Q29010)
T1 sequence (Q29010 whole entry): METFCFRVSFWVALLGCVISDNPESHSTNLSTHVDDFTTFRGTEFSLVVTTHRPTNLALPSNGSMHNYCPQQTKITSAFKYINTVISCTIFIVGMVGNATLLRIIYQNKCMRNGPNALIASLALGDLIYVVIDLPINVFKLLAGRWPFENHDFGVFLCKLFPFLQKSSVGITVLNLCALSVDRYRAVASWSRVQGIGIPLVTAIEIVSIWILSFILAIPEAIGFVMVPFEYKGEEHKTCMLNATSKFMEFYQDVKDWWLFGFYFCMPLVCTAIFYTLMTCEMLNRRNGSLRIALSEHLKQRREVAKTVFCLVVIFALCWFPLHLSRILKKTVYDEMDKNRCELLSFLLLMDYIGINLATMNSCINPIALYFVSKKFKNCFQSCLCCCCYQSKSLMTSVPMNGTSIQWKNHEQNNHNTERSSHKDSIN
Test: Tested for the competitive binding versus [125I]- ET-1 determined in porcine cardiac ventricular membrane for Endothelin A receptor
Summary of the method: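 Membranes (porcine cardiac ventricle at 12 μg/mL for ETA; bovine cerebrum at 150 μg/mL for ETB) in pH 7.2 Tris/EGTA/Mg acetate/0.1% BSA buffer with protease inhibitors. Incubated with 100 pM [125I]ET-1 and varied compound for 1 h at 25 °C, then filtered and counted by gamma counter. IC50 given as mean ± SEM of ≥3 determinations.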

In the case of `CC[C@H](C)[C@H](NC(=O)[C@H](CC1CCCCC1)NC(=O)[C@@H](NC(=O)[C@H](CC(C)C)NC(=O)[C@H](Cc1c[nH]cn1)NC(=O)[C@@H]1CSSC[C@H](N)C(=O)N[C@@H](CO)C(=O)N[C@H]2CSSC[C@H](NC(=O)[C@H](CCC(=O)O)NC(=O)[C@H](CCCCN)NC(=O)[C@H](CC(=O)O)NC(=O)[C@H](CCSC)NC(=O)[C@H](CC(C)C)NC(=O)[C@H](CO)NC(=O)[C@H](CO)NC2=O)C(=O)N[C@@H](C(C)C)C(=O)N[C@@H](Cc2ccc(O)cc2)C(=O)N[C@@H](Cc2ccccc2)C(=O)N1)[C@@H](C)O)C(=O)N[C@@H](Cc1c[nH]c2ccccc12)C(=O)O`, the IC50 is reported as 0.7 nM.
